Screening results from PubChem BioAssay.
Arr AP2 block: blocks beta-arrestin peptide binding to AP2 adaptin; FITC-arrestin peptide / GST-AP2 beads, flow cytometry; AP2 beta2 appendage carries R879A mutation; inhibition, % at 10 µM; hit rate 0.31% among 340,000; AID 504490;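 active = inhibition above a set limit, near 3 SD of compounds lacking own fluorescence, cut at about 54% in these data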;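 note: plate controls were DMSO wells for no effect and 5 µM unlabelled arrestin peptide for full effect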
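System: GST-AP2 R879A bound to glutathione beads, E. coli-expressed. Also added: 50 nM FITC-arrestin peptide. Schedule: compound with beads 12 min RT, then probe 1 h RT. Signal: bead flow cytometry, FITC channel. Read-out basis: percent response.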
DSG3 Ab inh: blocks pemphigus antibody binding to human desmoglein-3 | P32926 | DSG3-coupled beads, scFv-anti-DSG3-GFP binding, flow cytometry; hits give low values | hit rate 0.48% among 310,000 | binding (percent of control), % at 10 µM;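 active = binding more than 3 SD below its plate's average and above zero; inconclusive = below that plate limit but binding exactly zero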;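 note: hits lower antibody fragment binding to DSG3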
Target sequence (P32926 whole entry, looked up, the tested form may be a part): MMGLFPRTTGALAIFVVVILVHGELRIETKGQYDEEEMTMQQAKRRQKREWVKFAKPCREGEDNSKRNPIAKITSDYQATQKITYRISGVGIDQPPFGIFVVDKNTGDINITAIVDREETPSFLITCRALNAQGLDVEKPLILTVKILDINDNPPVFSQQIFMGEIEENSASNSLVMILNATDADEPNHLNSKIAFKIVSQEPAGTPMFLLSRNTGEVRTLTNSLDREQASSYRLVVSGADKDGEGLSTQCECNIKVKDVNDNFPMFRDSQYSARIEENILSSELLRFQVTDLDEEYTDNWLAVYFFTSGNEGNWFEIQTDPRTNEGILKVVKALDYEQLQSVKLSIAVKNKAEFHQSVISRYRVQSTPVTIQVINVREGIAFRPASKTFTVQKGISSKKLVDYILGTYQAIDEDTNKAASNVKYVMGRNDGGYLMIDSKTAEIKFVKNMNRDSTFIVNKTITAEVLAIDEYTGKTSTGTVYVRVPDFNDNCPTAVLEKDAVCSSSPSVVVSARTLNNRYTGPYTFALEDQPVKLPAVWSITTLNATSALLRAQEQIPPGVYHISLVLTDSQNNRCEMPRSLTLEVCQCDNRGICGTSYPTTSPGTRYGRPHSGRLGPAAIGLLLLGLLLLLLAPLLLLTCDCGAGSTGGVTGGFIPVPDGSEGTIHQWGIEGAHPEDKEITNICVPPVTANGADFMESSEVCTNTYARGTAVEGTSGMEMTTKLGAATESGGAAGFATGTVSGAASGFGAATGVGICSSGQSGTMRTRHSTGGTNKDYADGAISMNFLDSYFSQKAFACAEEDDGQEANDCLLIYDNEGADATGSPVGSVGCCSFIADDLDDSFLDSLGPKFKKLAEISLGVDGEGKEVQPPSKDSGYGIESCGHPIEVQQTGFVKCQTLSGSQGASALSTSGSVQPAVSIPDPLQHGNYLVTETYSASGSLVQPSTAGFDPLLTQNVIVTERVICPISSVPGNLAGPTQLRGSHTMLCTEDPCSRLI
PolyA inhibitor: blocks polyadenylation in yeast reporter cells; S. cerevisiae SKY197-pL101 polyadenylation reporter, beta-gal luminescence; efflux-impaired pdr1/pdr3 knockout yeast; score 100 = 6 SD above DMSO; activity score, % at 12 µM; hit rate 0.02% among 300,000;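 active = lowest replicate activity score at least 50, where 100 means six control SD above control mean; inconclusive = lowest score under 50 but half or more replicates reach 50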;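 note: yeast exposed to compound for 9 h at 30 °C; higher score means more reporter readthrough which indicates perturbed polyadenylation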
NLRP3 yeast inh: NALP3 inhibition in yeast; Yeast reconstituted NLRP3/ASC/caspase-1, beta-gal luminescence, 24 h; inhibition, % at 10 µM; hit rate 0.39% among 330,000;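 active = inhibition of 50% or more; inactive = inhibition below 50%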;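 note: plate controls were induced DMSO wells for no effect and uninduced yeast grown without galactose for full effect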
NALP1 yeast inh: inhibitors of NALP1 inflammasome in yeast; S. cerevisiae NALP1/ASC/caspase-1 growth, X-gal OD620, 72 h; inhibition, % at 10 µM; hit rate 0.61% among 280,000; AID 2071; in the data active = inhibition mostly above about 24%, no sharp cut-off; inactive = mostly below about 32%
ALR inh: inhibitors of human sulfhydryl oxidase ALR. inhibition, % (no concentration beside the values). purified ALR, DTT oxidation, H2O2 HRP-luminol luminescence. P55789. hit rate 3.8% among 290,000. AID 485317;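 active = mean replicate inhibition above about 79%, with every replicate also reaching it, limit read from the data; inconclusive = only one of the two criteria met; inactive = mean below limit and not every replicate reaching it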
Starred values were filed as active, the others as inactive; ? = inconclusive; nt = not tested or not shown. A selection: hits, their analogues and other compounds. The true share with any hit is near 4.6%.

SMILES | Arr AP2 block | DSG3 Ab inh | PolyA inhibitor | NLRP3 yeast inh | NALP1 yeast inh | ALR inh
COc1ccc(Cl)cc1NC(=O)c1c(-c2ccccc2)noc1C | -6.4 | 90.6 | -15.1 | 8.1 | 0.0 | 2.9
Cc1nc(NC(=O)CSC2=NCCS2)sc1C(=O)N(C)C | -11.0 | 103.5 | -7.1 | 3.6 | 21.9 | 98.6*
CC(C)(C)c1ccc(C(=O)NCCC(=O)Nc2cc(Cl)ccc2N2CCOCC2)cc1 | 8.8 | 98.5 | nt | 20.5 | nt | 2.8
O=C(NCCc1ccccc1)C(=O)Nc1ccc([N+](=O)[O-])cc1 | 4.7 | 82.6 | 7.8 | 2.4 | 29.8* | -2.9
COC(=O)c1ccc(Sc2ccc(C)cc2)c(N)c1 | 3.8 | 85.6 | -1.5 | 26.1 | -8.6 | -6.8
O=C(Nc1nnc(-c2cccnc2)o1)c1cccc([N+](=O)[O-])c1 | nt | nt | 9.3 | -9.3 | -2.2 | 89.6*
O=C(NC(=S)Nc1cccnc1)c1cc2ccccc2o1 | 16.8 | 99.7 | -3.2 | 37.0 | 47.2* | -12.5
COc1ccc(Nc2ccc(OC)cc2)cc1 | 4.9 | 100.0 | -11.8 | 36.6 | 11.6 | 98.8*
CCN1CCN(C(=O)CSCc2nc(-c3ccc(OC)c(OC)c3)oc2C)CC1 | -0.5 | 108.5 | -5.7 | 10.4 | 1.4 | 98.5*
COc1ccc(C(=O)NCCNc2nc3ccc(C)cc3cc2C#N)cc1OC | 0.9 | 116.2 | 4.9 | 15.5 | 0.1 | 90.1*
Cc1cc(-c2n[nH]c(=S)o2)c(C)n1-c1ccccc1 | nt | nt | -20.0 | -36.1 | -18.6 | 95.0*
O=C(Nc1ccc2c(c1)OCO2)N1CCN(Cc2ccco2)CC1 | 6.2 | 103.3 | 12.9 | 15.0 | 1.4 | -11.0
CC(C)(C)NC(=O)N1CCN(S(=O)(=O)c2ccc3c(c2)CCC3)CC1 | -5.2 | nt | nt | 16.9 | nt | -0.1
O=C(c1ccc(S(=O)(=O)N2CCOCC2)cc1)N1CCN=C1SCc1cccnc1 | -5.0 | 98.3 | -4.3 | 13.1 | 6.5 | 98.9*
CN(C)c1ccc(NC(=O)COC(=O)CCC(=O)c2ccc(F)cc2)cc1 | 15.4 | 103.4 | 8.2 | 9.5 | -12.9 | 96.6*
Cc1ccc(-n2c(SCC(=O)N3CC(=O)Nc4ccccc43)nc3ccccc3c2=O)cc1 | 40.7 | 99.7 | -11.1 | 7.7 | 37.5 | 98.3*
COc1ccc(NC(=O)CCn2c(=S)[nH]c3ccccc3c2=O)cc1Cl | nt | 81.7* | nt | nt | nt | nt
CCCCCCC1CC(=CN(C)C)C(=O)O1 (configuration not stated) | nt | 106.0 | nt | nt | nt | nt
CN(C)S(=O)(=O)c1ccc(NC(=O)COc2cccc3c2OC(C)(C)C3)cc1 | 15.8 | 102.2 | nt | 16.4 | nt | nt
COc1ccc(/C=N\NC(=O)c2cccc([N+](=O)[O-])c2)cc1Cn1cc([N+](=O)[O-])cn1 | nt | nt | -25.2 | -1.4 | 3.8 | 0.9
CCCCc1nnc(NC(=O)CSc2nc(O)c(Cc3ccccc3)c(=O)[nH]2)s1 | 12.9 | 101.5 | -12.3 | -5.2 | 23.3 | 99.0*
NS(=O)(=O)c1cccc(C(=O)OCC(=O)NC2CCCc3ccccc32)c1 (configuration not stated) | -3.5 | 100.3 | nt | 24.6 | nt | -4.1
COc1ccc(/C=N/N=C(\N)c2nonc2N)cc1OC | -0.4 | 102.8 | -4.3 | 28.6 | 9.4 | -9.2
COC(=O)c1ccc(NC(=O)c2cccc(Cl)c2)o1 | 7.6 | 102.8 | -8.0 | 15.6 | -5.3 | 92.8*
O=C(NN=C1CCCCC1)c1cc(-c2ccccc2)n[nH]1 | 13.3 | 104.1 | 11.9 | 12.0 | 25.6 | 56.0
SMILES | Arr AP2 block | DSG3 Ab inh | PolyA inhibitor | NLRP3 yeast inh | NALP1 yeast inh | ALR inh
Cc1ccc(Nc2nnns2)cc1C | 13.0 | 78.5 | 25.1 | -3.9 | 5.9 | 87.2*
O=C(Nc1ccc(N2CCOCC2)cc1N1CCOCC1)c1ccc(Br)cc1 | -4.8 | 101.9 | -16.9 | 7.1 | 11.7 | -8.6
CC(C)c1ccc(NC2CCCN(C(=O)c3n[nH]c4c3CCC4)C2)cc1 (configuration not stated) | 1.9 | 100.8 | 22.5 | 10.6 | 3.1 | 98.7*
Cc1onc(-c2ccccc2)c1C(=O)Nc1ccnn1C1CCCCC1 | 10.8 | nt | -10.5 | 3.2 | 31.5* | -0.4
CC1(c2cnc(Nc3ccccc3)s2)CCC(=O)O1 (configuration not stated) | -0.8 | 101.2 | 1.0 | -4.8 | -8.5 | 97.2*
Cc1ccc(-c2nc(COC(=O)C3=NN(c4ccccc4)C(=O)CC3)cs2)cc1 | -5.2 | 102.9 | nt | 24.2 | nt | 98.6*
Nc1ccc(-c2nc3ccc(N)cc3o2)cc1 | 38.4 | 104.5 | -6.0 | 13.6 | -6.8 | 99.9*
CCN1CCc2nc(SCC(=O)Nc3ccc(OC)cc3)c(C#N)cc2C1 | -13.8 | nt | -2.8 | 4.6 | 27.9 | 98.6*
O=c1oc(Cc2ccccc2)nc2ccccc12 | 5.9 | 97.8 | -7.1 | 15.6 | 30.7 | -8.8
COCCN(CCOC)Cc1c(O)ccc2c3c(c(=O)oc12)CCC3 | 34.7 | nt | 0.3 | -5.1 | 2.3 | 5.3
CN(C)/C=C(\C#N)C(N)=C(C#N)C#N | 30.9 | 99.5 | -14.1 | 11.6 | 11.1 | -29.3
Cn1ccnc1SCC(=O)Nc1nc2c(F)c(F)c(F)cc2s1 | 0.9 | 101.0 | 0.9 | 9.2 | 36.3* | -1.1
CCc1c(O)nc(SCC(=O)Nc2ccc(C)cc2)n(C2CCCCC2)c1=O | 4.9 | 113.1 | -7.3 | 16.9 | 24.7 | 98.5*
COCCN(C(=O)CSc1ccc2c(c1)OCCO2)c1c(N)n(CC(C)C)c(=O)[nH]c1=O | 21.2 | 119.2 | nt | 16.2 | nt | 94.3*
CC(NC(=O)Nc1ccc(O)cc1)(C(F)(F)F)C(F)(F)F | 1.9 | 107.7 | -5.1 | 14.9 | -22.2 | 98.4*
Cc1ccc2nc(-c3ccccn3)c(Nc3ccccc3C)n2c1 | -10.5 | 96.9 | -0.8 | 11.8 | 7.3 | 98.5*
COc1cc(C[C@@H](C)[C@@H](C)Cc2ccc(O)c(OC)c2)ccc1O | 7.3 | 107.4 | nt | 1.9 | nt | 50.4
CC(C)C[C@@H]1CN=C(N)N1C[C@@H]1CCCN1C[C@@H](C(C)C)N1C[C@@H](Cc2ccccc2)N(CCCC2CCCC2)C1=N | 5.0 | 116.9 | nt | 9.1 | nt | nt
CC(/C=C/c1ccc2c(c1)OCO2)=N\NC(=O)c1cccc([N+](=O)[O-])c1 | 33.4 | 84.1* | -12.4 | 16.9 | 40.5 | 1.4
COc1ccc(Cl)cc1NS(=O)(=O)c1cccc(C(=O)NCCCN2CCOCC2)c1 | nt | 97.2 | nt | nt | nt | nt
CC(=O)/C(N)=N/Nc1cccc(Cl)c1 | 13.0 | 109.0 | -22.3 | 33.2 | 43.9 | 98.8*
Nc1cc(S(=O)(=O)Nc2cc(Cl)ccc2Cl)ccc1N1CCOCC1 | 12.4 | 99.3 | 16.5 | -11.4 | 12.9 | 13.0
Cc1noc(C)c1CN1C(=O)NC2(CCc3ccccc3C2)C1=O (configuration not stated) | 16.1 | 98.7 | 19.2 | 2.1 | nt | -0.3
